Results published in the M2OR odorant receptor database.
Changes are numbered by the printed parent chain.

Experiments:
Conditions in all cases: stereoisomer not certain
OR1L3 (Homo sapiens) = biological target: T1, OR1L3 (Homo sapiens) (UniProt Q8NH93)
T1 sequence (whole entry): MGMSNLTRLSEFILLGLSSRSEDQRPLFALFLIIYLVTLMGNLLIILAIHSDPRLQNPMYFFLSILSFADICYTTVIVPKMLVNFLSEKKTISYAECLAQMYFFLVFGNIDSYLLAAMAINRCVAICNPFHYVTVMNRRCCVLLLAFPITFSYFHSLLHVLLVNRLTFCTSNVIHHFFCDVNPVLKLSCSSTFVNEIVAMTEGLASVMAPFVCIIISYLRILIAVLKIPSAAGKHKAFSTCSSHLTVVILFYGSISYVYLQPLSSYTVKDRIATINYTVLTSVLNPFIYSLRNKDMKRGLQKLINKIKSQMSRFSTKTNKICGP
How it was run: (§1)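 Each entry records the cell line, G-protein, co-transfected protein and tags used. Methods varied with the source, often transient luciferase assays in mammalian cell lines. A receptor–molecule pair is called responsive (active) if the original authors judged its signal statistically different from baseline and non-responsive (inactive) otherwise.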

OR1L4 (Homo sapiens) = biological target: T2, OR1L4 (Homo sapiens) (UniProt Q8NGR5)
T2 sequence (whole entry): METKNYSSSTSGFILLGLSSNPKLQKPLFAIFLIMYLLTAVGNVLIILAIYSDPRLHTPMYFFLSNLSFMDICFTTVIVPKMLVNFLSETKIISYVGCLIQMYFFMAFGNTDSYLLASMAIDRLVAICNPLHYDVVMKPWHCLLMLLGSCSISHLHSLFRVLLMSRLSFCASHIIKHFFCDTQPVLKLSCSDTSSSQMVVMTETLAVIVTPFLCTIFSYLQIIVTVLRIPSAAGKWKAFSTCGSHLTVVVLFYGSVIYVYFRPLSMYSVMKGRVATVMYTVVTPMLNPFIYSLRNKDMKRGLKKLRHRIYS
How it was run: as §1

OR1L4 = system: T3, OR1L4
T3 sequence (whole entry): T2 sequence (whole entry) with G234R
How it was run: as §1

OR1L6 = system: T4, OR1L6
T4 sequence (whole entry): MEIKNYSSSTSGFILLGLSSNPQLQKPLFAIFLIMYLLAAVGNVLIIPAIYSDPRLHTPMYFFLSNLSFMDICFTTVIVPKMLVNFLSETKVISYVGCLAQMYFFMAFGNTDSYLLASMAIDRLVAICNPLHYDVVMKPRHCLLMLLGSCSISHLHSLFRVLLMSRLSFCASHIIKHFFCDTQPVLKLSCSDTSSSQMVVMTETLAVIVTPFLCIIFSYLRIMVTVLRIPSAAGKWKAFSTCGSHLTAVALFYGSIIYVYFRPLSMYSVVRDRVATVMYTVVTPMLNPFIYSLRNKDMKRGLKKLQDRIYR
How it was run: as §1

OR1L8 (Homo sapiens) = biological target: T5, OR1L8 (Homo sapiens) (UniProt Q8NGR8)
T5 sequence (whole entry): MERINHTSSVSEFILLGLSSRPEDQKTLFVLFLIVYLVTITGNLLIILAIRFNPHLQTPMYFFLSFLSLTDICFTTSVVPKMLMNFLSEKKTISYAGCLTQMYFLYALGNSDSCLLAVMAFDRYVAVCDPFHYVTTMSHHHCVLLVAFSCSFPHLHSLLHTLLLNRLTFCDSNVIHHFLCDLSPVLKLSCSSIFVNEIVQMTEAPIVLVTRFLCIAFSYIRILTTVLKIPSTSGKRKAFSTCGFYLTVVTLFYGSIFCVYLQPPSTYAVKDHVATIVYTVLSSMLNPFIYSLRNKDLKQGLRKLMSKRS
How it was run: as §1

OR1L8 T27P R211P = system: T6, OR1L8 T27P R211P
T6 sequence (whole entry): T5 sequence (whole entry) with T27P, R211P
How it was run: as §1

OR1M1 (Homo sapiens) = biological target: T7, OR1M1 (Homo sapiens) (UniProt Q8NGA1)
T7 sequence (whole entry): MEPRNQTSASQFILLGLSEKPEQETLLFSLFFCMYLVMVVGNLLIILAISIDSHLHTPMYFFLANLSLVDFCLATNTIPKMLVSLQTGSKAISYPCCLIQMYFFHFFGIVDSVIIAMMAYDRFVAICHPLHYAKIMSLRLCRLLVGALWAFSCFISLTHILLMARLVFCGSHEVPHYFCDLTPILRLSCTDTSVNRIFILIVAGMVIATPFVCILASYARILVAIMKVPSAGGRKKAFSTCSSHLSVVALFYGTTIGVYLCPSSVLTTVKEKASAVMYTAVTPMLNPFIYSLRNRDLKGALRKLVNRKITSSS
How it was run: as §1

OR1N1 (Homo sapiens) = biological target: T8, OR1N1 (Homo sapiens) (UniProt Q8NGS0)
T8 sequence (whole entry): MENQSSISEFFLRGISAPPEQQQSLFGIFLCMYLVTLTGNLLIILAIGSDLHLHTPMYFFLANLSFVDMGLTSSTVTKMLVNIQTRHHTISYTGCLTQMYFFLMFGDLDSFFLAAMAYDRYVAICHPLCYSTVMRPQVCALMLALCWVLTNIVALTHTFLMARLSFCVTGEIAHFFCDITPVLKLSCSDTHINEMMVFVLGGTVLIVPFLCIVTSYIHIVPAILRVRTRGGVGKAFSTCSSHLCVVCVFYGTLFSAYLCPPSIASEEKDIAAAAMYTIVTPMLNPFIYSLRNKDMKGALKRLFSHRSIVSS
How it was run: as §1

OR1N2 W37R = system: T9, OR1N2 W37R
T9 sequence (whole entry): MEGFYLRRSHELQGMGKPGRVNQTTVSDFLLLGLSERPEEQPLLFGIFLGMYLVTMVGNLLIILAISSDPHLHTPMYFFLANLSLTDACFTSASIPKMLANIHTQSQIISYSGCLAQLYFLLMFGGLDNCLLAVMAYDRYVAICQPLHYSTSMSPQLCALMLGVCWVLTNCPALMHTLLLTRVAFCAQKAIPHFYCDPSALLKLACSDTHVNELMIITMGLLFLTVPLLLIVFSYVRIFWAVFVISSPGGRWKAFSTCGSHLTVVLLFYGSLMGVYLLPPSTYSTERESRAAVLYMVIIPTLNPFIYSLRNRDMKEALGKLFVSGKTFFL
How it was run: as §1

OR1N2 = system: T10, OR1N2
T10 sequence (whole entry): T9 sequence (whole entry) with R37W
How it was run: as §1

OR1Q1 (Homo sapiens) = biological target: T11, OR1Q1 (Homo sapiens) (UniProt Q15612)
T11 sequence (whole entry): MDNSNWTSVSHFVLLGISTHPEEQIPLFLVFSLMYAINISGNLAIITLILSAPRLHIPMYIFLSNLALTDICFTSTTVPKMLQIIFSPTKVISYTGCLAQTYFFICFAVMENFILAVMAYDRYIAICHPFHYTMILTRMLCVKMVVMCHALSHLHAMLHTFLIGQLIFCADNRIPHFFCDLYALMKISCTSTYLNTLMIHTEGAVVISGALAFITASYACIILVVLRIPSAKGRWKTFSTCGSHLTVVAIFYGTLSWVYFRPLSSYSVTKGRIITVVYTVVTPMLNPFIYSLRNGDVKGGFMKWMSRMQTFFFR
How it was run: as §1

OR1Q1 = system: T12, OR1Q1
T12 sequence (whole entry): T11 sequence (whole entry) with Q24R, I163M
How it was run: as §1

OR1S1 (Homo sapiens) = biological target: T13, OR1S1 (Homo sapiens) (UniProt Q8NH92)
T13 sequence (whole entry): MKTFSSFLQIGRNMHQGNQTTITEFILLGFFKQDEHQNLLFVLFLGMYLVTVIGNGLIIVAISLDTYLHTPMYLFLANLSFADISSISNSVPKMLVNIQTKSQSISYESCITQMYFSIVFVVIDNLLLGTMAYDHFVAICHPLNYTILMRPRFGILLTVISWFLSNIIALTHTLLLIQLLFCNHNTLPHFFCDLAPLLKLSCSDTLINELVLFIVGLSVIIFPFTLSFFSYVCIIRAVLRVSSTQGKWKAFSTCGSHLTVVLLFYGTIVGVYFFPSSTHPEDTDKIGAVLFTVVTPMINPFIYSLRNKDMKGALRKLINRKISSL
How it was run: as §1

OR1S2 (Homo sapiens) = biological target: T14, OR1S2 (Homo sapiens) (UniProt Q8NGQ3)
T14 sequence (whole entry): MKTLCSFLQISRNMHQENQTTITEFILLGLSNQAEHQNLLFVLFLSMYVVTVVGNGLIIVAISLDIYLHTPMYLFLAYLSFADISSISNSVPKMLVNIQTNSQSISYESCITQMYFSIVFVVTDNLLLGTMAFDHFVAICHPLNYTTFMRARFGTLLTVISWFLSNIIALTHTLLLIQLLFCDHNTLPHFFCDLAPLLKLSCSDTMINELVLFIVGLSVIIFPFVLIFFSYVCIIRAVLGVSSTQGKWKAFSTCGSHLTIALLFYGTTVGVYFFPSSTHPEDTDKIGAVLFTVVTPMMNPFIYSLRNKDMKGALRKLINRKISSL
How it was run: as §1

OR1S2 E17G = system: T15, OR1S2 E17G
T15 sequence (whole entry): T14 sequence (whole entry) with E17G
How it was run: as §1

OR1S2 V225T G240R = system: T16, OR1S2 V225T G240R
T16 sequence (whole entry): T14 sequence (whole entry) with V225T, G240R
How it was run: as §1

OR2A1 (Homo sapiens) = biological target: T17, OR2A1 (Homo sapiens) (UniProt Q8NGT9)
T17 sequence (whole entry): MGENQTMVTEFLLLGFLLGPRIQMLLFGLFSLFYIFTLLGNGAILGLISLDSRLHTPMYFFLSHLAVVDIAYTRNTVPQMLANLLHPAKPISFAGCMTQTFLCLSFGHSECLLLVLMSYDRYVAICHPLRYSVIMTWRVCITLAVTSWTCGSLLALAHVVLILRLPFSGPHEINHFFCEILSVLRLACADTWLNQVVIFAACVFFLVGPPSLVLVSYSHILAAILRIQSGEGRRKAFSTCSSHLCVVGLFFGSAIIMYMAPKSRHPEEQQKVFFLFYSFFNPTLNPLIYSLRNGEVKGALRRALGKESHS
How it was run: as §1

OR2A1 S168C = system: T18, OR2A1 S168C
T18 sequence (whole entry): T17 sequence (whole entry) with S168C
How it was run: as §1

OR1L6 (Homo sapiens) = biological target: T19, OR1L6 (Homo sapiens) (UniProt Q8NGR2)
T19 sequence (whole entry): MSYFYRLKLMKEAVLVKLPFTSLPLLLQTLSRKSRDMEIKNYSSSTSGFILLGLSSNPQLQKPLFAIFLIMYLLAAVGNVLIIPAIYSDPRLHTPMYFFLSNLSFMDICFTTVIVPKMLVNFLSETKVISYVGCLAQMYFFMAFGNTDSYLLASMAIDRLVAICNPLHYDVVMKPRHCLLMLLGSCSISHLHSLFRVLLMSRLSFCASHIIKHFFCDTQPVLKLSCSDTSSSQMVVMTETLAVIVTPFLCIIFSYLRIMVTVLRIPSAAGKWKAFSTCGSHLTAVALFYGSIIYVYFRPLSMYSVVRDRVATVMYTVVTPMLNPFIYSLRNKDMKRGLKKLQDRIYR
How it was run: as §1

OR1P1 (Homo sapiens) = OR1P1 (Homo sapiens) (UniProt Q8NH06)
How it was run: as §1

Measured: odorant receptor agonist call

Chain of OR1P1 (Homo sapiens) (Q8NH06 whole entry K185A): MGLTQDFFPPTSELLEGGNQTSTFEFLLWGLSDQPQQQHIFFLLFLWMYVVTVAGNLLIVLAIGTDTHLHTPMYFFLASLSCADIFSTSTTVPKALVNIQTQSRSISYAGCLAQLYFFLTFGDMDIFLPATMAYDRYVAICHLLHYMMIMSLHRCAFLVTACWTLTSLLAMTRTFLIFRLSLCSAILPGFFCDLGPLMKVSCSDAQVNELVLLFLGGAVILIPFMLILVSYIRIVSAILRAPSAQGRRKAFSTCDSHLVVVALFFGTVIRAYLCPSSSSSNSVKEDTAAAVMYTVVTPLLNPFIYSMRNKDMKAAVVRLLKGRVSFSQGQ

CCC1OC(=O)C(O)=C1C (centres undefined)
not listed: OR1L6 (Homo sapiens) | OR1P1 (Homo sapiens)
inactive: all other assays above

CCC(S)C(C)CO (centres undefined)
inactive: OR1L3 (Homo sapiens) | OR1L4 (Homo sapiens) | OR1L6 (Homo sapiens) | OR1L8 (Homo sapiens) | OR1M1 (Homo sapiens) | OR1N1 (Homo sapiens) | OR1N2 | OR1Q1 (Homo sapiens) | OR1S1 (Homo sapiens) | OR1S2 (Homo sapiens) | OR2A1 (Homo sapiens)

CCCCCCCCCCCCO
inactive: OR2A1 (Homo sapiens)

CCCC(=O)CC
inactive: OR2A1 (Homo sapiens)

CCC1OC(C)=C(O)C1=O (centres undefined)
not listed: OR1L6 (Homo sapiens) | OR1P1 (Homo sapiens)
inactive: all other assays above

O=C([O-])CCCCCCCC(=O)[O-].[H+].[H+]
inactive: OR1N1 (Homo sapiens)

CC1CCCCCCCCCCCCC(=O)C1 (centres undefined)
not listed: OR1L4 | OR1L6 | OR1L8 T27P R211P | OR1N2 W37R | OR1Q1 | OR1S2 E17G | OR1S2 V225T G240R | OR2A1 S168C
inactive: all other assays above

CC1=C(O)C(=O)OC1C (centres undefined)
not listed: OR1L6 (Homo sapiens) | OR1P1 (Homo sapiens)
inactive: all other assays above

CCCC(S)CCOC(C)=O (centres undefined)
not listed: OR1L6 (Homo sapiens) | OR1P1 (Homo sapiens)
inactive: all other assays above

CC(CO)CS (centres undefined)
inactive: OR1L3 (Homo sapiens) | OR1L4 (Homo sapiens) | OR1L6 (Homo sapiens) | OR1L8 (Homo sapiens) | OR1M1 (Homo sapiens) | OR1N1 (Homo sapiens) | OR1N2 | OR1Q1 (Homo sapiens) | OR1S1 (Homo sapiens) | OR1S2 (Homo sapiens) | OR2A1 (Homo sapiens)
